Results on 25 molecules are retold here after ChEMBL document CHEMBL1131181, “Abasic analogues of TSAO-T as the first sugar derivatives that specifically inhibit HIV-1 reverse transcriptase” (J Med Chem, 1998).

Assay [1] has as its system MT4. In words: compound was tested for antiviral activity against HIV-2 ([…]) in MT-4 cell line, activity expressed as concentration required to protect 50% of the virus-infected cells against destruction by the virus. In kind it is functional, cell-based. The following applies: Homo sapiens.
Assay [2] relates to Human immunodeficiency virus 1. Description: In vitro antiviral activity against HIV-1 (IIIB) in CEM (human leukemia) cells. The format is functional, organism-based. The following applies: Human immunodeficiency virus 1, CCRF-CEM. The procedure, abridged: (§1)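 CEM cells at 250 000 cells/mL were infected with HIV-1(III_B) or HIV-2(ROD) at 100 CCID₅₀/mL, then added to compound dilutions. After 4 days at 37 °C, cultures were scored for syncytium formation. EC₅₀ is the concentration that inhibits syncytium formation by 50%.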

The test system of assay [3] is Human immunodeficiency virus 2. Description: In vitro antiviral activity against HIV-2 (ROD) in CEM (human leukemia) cells. The format is functional, organism-based. The following applies: Human immunodeficiency virus 2, CCRF-CEM. In a few lines: as §1
Assay [4] deals with MT4. Description: Cytostatic concentration test against mock infected human cells of MT-4 cell line. The format is functional. The procedure, abridged: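 MT-4 cells at 5 × 10⁵ cells/mL, mock-infected, combined with compound dilutions and held 5 days at 37 °C. Viable cells were counted in a blood-cell-counting chamber after Trypan blue staining. CC₅₀ is the concentration that cuts the viable cell number by 50%.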

For assay [5], the system named is Human immunodeficiency virus 1. Description: compound was tested for antiviral activity against HIV-1 (3B) in MT-4 cell line, activity expressed as concentration required to protect 50% of the virus-infected cells against destruction by the virus. The following applies: Human immunodeficiency virus 1, MT4. In kind it is functional, organism-based.
A further assay has as its system CCRF-CEM. Description: compound was tested for cytostatic concentration against mock infected cells of CEM cell line. The format is functional. The following applies: Homo sapiens. The procedure, abridged: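 Uninfected CEM cells at 250 000 cells/mL were cultured with compound dilutions for 4 days at 37 °C. CC₅₀ is the concentration that inhibits CEM cell proliferation by 50%.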

As usually defined, the EC50 is the concentration at which the effect is half-maximal. Read a high EC50 as a need for much substance. As usually defined, the CC50 is the concentration giving 50% cytotoxicity. A higher CC50 goes with better tolerance by the cells.

The structures appear in SMILES notation.

As for `CC(=O)N[C@@H]1O[C@H](CO[Si](C)(C)C(C)(C)C)[C@@]2(OS(=O)(=O)C=C2N)[C@H]1O[Si](C)(C)C(C)(C)C`, the EC50 with MT4 [1] is more than 8 µM; in assay [2], 2.6 µM; in assay [3], more than 8 µM; in assay [5] it was 2.6 µM. The molecule further registered a CC50 with MT4 [4] of 13 µM.
For the molecule `CSc1ccc(NC(=O)N[C@H]2O[C@H](CO[Si](C)(C)C(C)(C)C)[C@@]3(OS(=O)(=O)C=C3N)[C@H]2O[Si](C)(C)C(C)(C)C)cc1`, the CC50 in the assay with CCRF-CEM came out at 6.4 µM; in the assay with MT4 [4] it was 17 µM. Further, the EC50 with MT4 [1] was more than 10 µM; in assay [2] it was more than 2 µM; in assay [3], more than 2 µM; in assay [5], 4.2 µM.
Regarding `CC(C)(C)[Si](C)(C)OC[C@H]1O[C@@H](N=[N+]=[N-])[C@H](O[Si](C)(C)C(C)(C)C)[C@]12OS(=O)(=O)C=C2N`, the CC50 in the assay on CCRF-CEM and in the assay on MT4 [4] was more than 200 µM in each case. Moreover, the EC50 (with MT4 [1]; in assay [2]; in assay [3]; in assay [5]) was more than 200 µM throughout.
With `CC(C)(C)[Si](C)(C)OC[C@H]1O[C@@H](NC(=O)Nc2ccccc2)[C@H](O[Si](C)(C)C(C)(C)C)[C@]12OS(=O)(=O)C=C2N`, the CC50 was determined as 10 µM with CCRF-CEM and 14 µM in the assay on MT4 [4]. Further, the EC50 was more than 10 µM in the assay with MT4 [1], more than 10 µM in assay [2], more than 10 µM in assay [3] and 5.1 µM in assay [5].
For the molecule `CSc1ccc(NC(=O)N[C@@H]2O[C@H](CO[Si](C)(C)C(C)(C)C)[C@@]3(OS(=O)(=O)C=C3N)[C@H]2O[Si](C)(C)C(C)(C)C)cc1`, the half-maximal cytotoxic concentration (CC50) was determined as 22 µM with CCRF-CEM and 29 µM in the assay with MT4 [4]. Also, the EC50 with MT4 [1] is more than 10 µM; in assay [2], 5 µM; in assay [3], more than 10 µM; in assay [5] it was 4.5 µM.
Take `COC1OC(CO[Si](C)(C)C(C)(C)C)C2(OS(=O)(=O)C=C2N)C1O[Si](C)(C)C(C)(C)C` (stereo not given): the EC50 was more than 200 µM in the assay with MT4 [1] and 21 µM in assay [5]. The CC50 in the assay on MT4 [4] is more than 200 µM.
Regarding `COC(=O)c1ccccc1NC(=O)N[C@H]1O[C@H](CO[Si](C)(C)C(C)(C)C)[C@@]2(OS(=O)(=O)C=C2N)[C@H]1O[Si](C)(C)C(C)(C)C`, the CC50 in the assay on CCRF-CEM came out at 22 µM; in the assay on MT4 [4] it was 26 µM. Besides, the EC50 in the assay with MT4 [1] is more than 10 µM; in assay [2], 4.5 µM; in assay [3], more than 10 µM; in assay [5], 5.3 µM.
In the case of `C=C(C)C(=O)NC(=O)N[C@@H]1O[C@H](CO[Si](C)(C)C(C)(C)C)[C@@]2(OS(=O)(=O)C=C2N)[C@H]1O[Si](C)(C)C(C)(C)C`, the results for the CC50 in the assay with CCRF-CEM and in the assay with MT4 [4] were 6.1 µM and 8.6 µM, respectively. For the same molecule, the EC50 with MT4 [1] is more than 6.5 µM; in assay [2], 0.56 µM; in assay [3] it was more than 6.5 µM; in assay [5], 0.59 µM.
For `C=C(C)C(=O)NC(=O)N[C@H]1O[C@H](CO[Si](C)(C)C(C)(C)C)[C@@]2(OS(=O)(=O)C=C2N)[C@H]1O[Si](C)(C)C(C)(C)C`, the figures for the CC50 in the assay on CCRF-CEM and in the assay on MT4 [4] were 6.4 µM and 2.7 µM, respectively. Moreover, the EC50 with MT4 [1] is more than 1.3 µM; in assay [2] it was more than 6.5 µM; in assay [3], more than 6.5 µM; in assay [5] it was more than 1.3 µM.
As to `CC(C)(C)[Si](C)(C)OC[C@H]1O[C@H](NC(=O)Nc2ccccc2)[C@H](O[Si](C)(C)C(C)(C)C)[C@]12OS(=O)(=O)C=C2N`, the CC50 with CCRF-CEM turned out to be 4.2 µM; with MT4 [4], 4.3 µM. Moreover, the EC50 was more than 2 µM with MT4 [1], 0.65 µM in assay [2], more than 2 µM in assay [3] and 0.59 µM in assay [5].
As for `CC(C)(C)[Si](C)(C)OC[C@H]1O[C@H](NC(=O)NC(=O)c2ccccc2)[C@H](O[Si](C)(C)C(C)(C)C)[C@]12OS(=O)(=O)C=C2N`, the CC50 in the assay on CCRF-CEM is 24 µM; with MT4 [4], more than 250 µM. For the same molecule, the EC50 (in the assay with MT4 [1]; in assay [2]; in assay [3]; in assay [5]) was more than 250 µM throughout.
Consider `CC(C)(C)[Si](C)(C)OC[C@H]1O[C@@H](OCc2ccccc2)[C@H](O[Si](C)(C)C(C)(C)C)[C@@]12OS(=O)(=O)C=C2N`, for which the CC50 with CCRF-CEM is 11 µM; with MT4 [4], 13 µM. Further, the EC50 is more than 6.4 µM in the assay with MT4 [1], more than 6.4 µM in assay [2], more than 6.4 µM in assay [3] and 4.6 µM in assay [5].
Consider `CC(=O)N[C@H]1O[C@H](CO[Si](C)(C)C(C)(C)C)[C@@]2(OS(=O)(=O)C=C2N)[C@H]1O[Si](C)(C)C(C)(C)C`, for which the EC50 (in the assay with MT4 [1]; in assay [2]; in assay [3]; in assay [5]) was more than 8 µM each time. The CC50 in the assay on MT4 [4] is 16 µM.
With `CC(C)(C)[Si](C)(C)OC[C@H]1O[C@@H](N2CCC(=O)NC2=O)[C@H](O[Si](C)(C)C(C)(C)C)[C@]12OS(=O)(=O)C=C2N`, the CC50 with CCRF-CEM came to 19 µM; with MT4 [4] it was 21 µM. The EC50 was more than 2 µM with MT4 [1], 0.31 µM in assay [2] and 0.92 µM in assay [5].
As to `COC(=O)c1ccccc1NC(=O)N[C@@H]1O[C@H](CO[Si](C)(C)C(C)(C)C)[C@@]2(OS(=O)(=O)C=C2N)[C@H]1O[Si](C)(C)C(C)(C)C`, the values for the CC50 in the assay with CCRF-CEM and in the assay with MT4 [4] were 3.8 µM and 17 µM, respectively. The EC50 in the assay on MT4 [1] is more than 2 µM; in assay [2], more than 2 µM; in assay [3], more than 2 µM; in assay [5], 3.1 µM.
`CC(C)(C)[Si](C)(C)OC[C@H]1O[C@H](NC(N)=O)[C@H](O[Si](C)(C)C(C)(C)C)[C@]12OS(=O)(=O)C=C2N`: the CC50 in the assay on CCRF-CEM is 203 µM; in the assay with MT4 [4], more than 250 µM. Also, the EC50 is more than 250 µM with MT4 [1], 57 µM in assay [2], more than 50 µM in assay [3] and more than 250 µM in assay [5].
As for `CC(C)(C)[Si](C)(C)OC[C@H]1O[C@@H](n2ccc(=O)[nH]c2=O)[C@H](O[Si](C)(C)C(C)(C)C)C12OS(=O)(=O)C=C2N` (stereo not given in full), the EC50 was more than 20 µM in the assay on MT4 [1] and 0.18 µM in assay [5]. The molecule also showed a CC50 with MT4 [4] of 13 µM.
Regarding `CC(C)(C)[Si](C)(C)OC[C@H]1O[C@@H](NC(N)=O)[C@H](O[Si](C)(C)C(C)(C)C)[C@]12OS(=O)(=O)C=C2N`, the CC50 in the assay on CCRF-CEM and in the assay on MT4 [4] was more than 250 µM throughout. The EC50 is more than 250 µM in the assay on MT4 [1], 90 µM in assay [2], more than 50 µM in assay [3] and 90 µM in assay [5].
In the case of `CC(C)(C)[Si](C)(C)OC[C@H]1O[C@@H](NC(=O)NC(=O)c2ccccc2)[C@H](O[Si](C)(C)C(C)(C)C)[C@]12OS(=O)(=O)C=C2N`, the CC50 with CCRF-CEM amounted to 48 µM; with MT4 [4], 90 µM. The EC50 in the assay with MT4 [1] was more than 50 µM; in assay [2], 7 µM; in assay [3] it was more than 50 µM; in assay [5], 16 µM.
Turning to `CCNC(=O)N[C@@H]1O[C@H](CO[Si](C)(C)C(C)(C)C)[C@@]2(OS(=O)(=O)C=C2N)[C@H]1O[Si](C)(C)C(C)(C)C.CCNC(=O)N[C@H]1O[C@H](CO[Si](C)(C)C(C)(C)C)[C@@]2(OS(=O)(=O)C=C2N)[C@H]1O[Si](C)(C)C(C)(C)C`, the CC50 came to 20 µM with CCRF-CEM and 19 µM in the assay with MT4 [4]. For the same molecule, the EC50 (with MT4 [1]; in assay [2]; in assay [3]; in assay [5]) was more than 10 µM throughout.
Take `CC(C)(C)[Si](C)(C)OC[C@H]1O[C@@H](NC(=S)Nc2ccccc2)[C@H](O[Si](C)(C)C(C)(C)C)[C@]12OS(=O)(=O)C=C2N`: the CC50 with CCRF-CEM was found to be 4.1 µM; with MT4 [4], 3.7 µM. In addition, the EC50 (in the assay on MT4 [1]; in assay [2]; in assay [3]; in assay [5]) was more than 2 µM each time.
In the case of `CC(C)(C)[Si](C)(C)OC[C@H]1O[C@@H](OCc2ccccc2)[C@H](O[Si](C)(C)C(C)(C)C)[C@]12OS(=O)(=O)C=C2N`, the CC50 with CCRF-CEM was found to be 11 µM; in the assay with MT4 [4] it was 12 µM. For the same molecule, the EC50 was more than 6.4 µM in the assay on MT4 [1], more than 6.4 µM in assay [2], more than 6.4 µM in assay [3] and 4.9 µM in assay [5].
As to `CC(C)(C)[Si](C)(C)OC[C@H]1O[C@@H](N)[C@H](O[Si](C)(C)C(C)(C)C)[C@]12OS(=O)(=O)C=C2N`, the CC50 in the assay with CCRF-CEM was found to be 16 µM; with MT4 [4], 21 µM. Further, the EC50 (with MT4 [1]; in assay [2]; in assay [3]; in assay [5]) was more than 10 µM in each case.
On to `CC(=O)NC(=O)N[C@@H]1O[C@H](CO[Si](C)(C)C(C)(C)C)[C@@]2(OS(=O)(=O)C=C2N)[C@H]1O[Si](C)(C)C(C)(C)C`, for which the values for the CC50 with CCRF-CEM and in the assay on MT4 [4] were 15 µM and 26 µM, respectively. Moreover, the EC50 in the assay on MT4 [1] was more than 10 µM; in assay [2] it was 0.65 µM; in assay [3], more than 10 µM; in assay [5], 0.89 µM.
On to `Cc1cn([C@@H]2O[C@H](CO[Si](C)(C)C(C)(C)C)C3(OS(=O)(=O)C=C3N)[C@H]2O[Si](C)(C)C(C)(C)C)c(=O)[nH]c1=O` (stereo not given in full), for which the EC50 is more than 20 µM with MT4 [1], 0.06 µM in assay [2], more than 20 µM in assay [3] and 0.06 µM in assay [5]. Besides, the midpoint of cytotoxicity in the assay on MT4 [4], the CC50, lay at 14 µM.
